XiGFP reactiv = X-chromosome reactivation activator; XiGFP mouse fibroblasts, % GFP-positive cells imaging, 3 d; cells co-treated with 5-aza-dC sensitizer; scaled so ellipticine positive control = 100%; activation, % at 7.58 µM; hit rate 0.055% among 360,000; AID 743238;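 active = mean normalized replicate activation at least 10% and every replicate at or above 10%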;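 also: 0% = median of on-plate neutral control wells and 100% = ellipticine 6 µM median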
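assay system = SV40-immortalized XiGFP fibroblast cells, line 68-5-11 | buffer or medium = DMEM plus 5-aza-dC sensitizer | doses = single-point pinned compound dosing | times = 3-day compound exposure, then 15 min fixation at room temperature | benchmarks = positive control ellipticine, 6 µM final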
DENV2 CPE rescue = inhibitors of DENV2 cytopathic effect. CPE inhibition, % at 9.99 µM. AID 651640. hit rate 1.7% among 350,000. DENV2-infected cells, cytopathic effect rescue, plate reader; in the data active = CPE inhibition above about 20%, passing the limit was not always enough; tested in BHK-21 cells;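 also: 0% = median of neutral control wells and 100% = median of positive control wells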
Statin myotox sup = suppressors of simvastatin-induced myotoxicity in C2C12 myotubes. ATP luminescence, 48 h; scaled: DMSO 0, geranylgeraniol control 100. rescue of ATP level, % at 7.49 µM. hit rate 0.78% among 330,000. AID 602340;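 active = mean ATP rescue above about 67%, or every replicate alone reaching that limit, limit read from the data, passing the limit was not always enough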;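 also: myotubes were challenged with 10 µM simvastatin during compound exposure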
Cneo AK release = Cryptococcus neoformans lysis via adenylate kinase release; lysis activity, % at 15 µM; hit rate 0.2% among 360,000; C. neoformans lysis, adenylate kinase release luminescence, 4 h; normalised: neutral wells 0, clomiphene wells 100;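 active = mean lysis activity across replicates of at least 80%, whatever share of replicates individually reach that level; inactive = mean lysis activity below 80%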
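Material: C. neoformans cells; Schedule: 4 h static compound exposure, 37 °C, read 1 h post-reagent; Measured by: adenylate kinase release luminescence; Read-out: signal increase indicating cell lysis; Controls: Clomiphene as positive lysis control.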
An asterisk follows results filed as active; ? = inconclusive; . = not tested or not shown. Shown are actives, neighbours in structure and some others; about 2.1% of the full set was active somewhere.

SMILES | XiGFP reactiv | DENV2 CPE rescue | Statin myotox sup | Cneo AK release
Cc1ccc(S(=O)(=O)Nc2cccc3c2O[C@@H](CN(C)C(=O)Nc2c(C)noc2C)[C@H](C)CN([C@@H](C)CO)C3=O)cc1 | 0 | -9 | 20 | 39
Cc1oc(-c2cccs2)nc1CN1CCC(CO)(CCOc2ccccc2)CC1 | 0 | 9 | . | .
COc1ccc(NC(=O)Nc2ccc3c(c2)[C@@H]2C[C@H](CC(=O)NCc4ccc5c(c4)OCO5)O[C@H](CO)[C@@H]2O3)cc1 | 0 | -2 | 2 | 0
COc1ccc(C2=Nc3ccccc3N(C(=O)c3ccncc3)C2C(=O)NC(C)C)cc1 (stereo unspecified) | 0 | 59* | . | .
COc1cc2sc3ccc(C#Cc4ccccn4)cc3c(=O)c2cc1OC | 0 | 23* | -14 | 0
O=C(c1cccc(F)c1)N1CCCCN2[C@@H](CO)[C@H](c3ccc(-c4ccncc4)cc3)[C@@H]2C1 | 0 | -11 | . | 112*
Oc1ccccc1C=NCCN=Cc1ccccc1O | . | -4 | 5 | .
c1ccc(NC2=NCCN2CC2CCC2)cc1 | 0 | 5 | 2 | -1
C[C@@H]1CN([C@@H](C)CO)C(=O)c2cc(C#CC3CCCCC3)cnc2O[C@@H]1CN(C)S(=O)(=O)c1ccc(F)cc1 | 0 | 4 | -2 | -1
CC(C)C#Cc1cnc2c(c1)C(=O)N([C@@H](C)CO)C[C@@H](C)[C@H](CN(C)C(=O)c1ccccc1F)O2 | -1 | -7 | -43 | -3
CN(C(=O)CSCC(=O)Nc1ccc(Cl)cc1)C1CCCCC1 | 0 | 62* | 24 | 0
Nc1c(C(=O)c2ccccc2)sc2nsc(SCCN3CCCC3)c12 | ? | 57* | -34 | 2
COC(=O)[C@@]1(Cc2ccc(F)cc2)[C@H]2c3cc(C(=O)N(C)C)n(CCF)c3C[C@H]2CN1C(=O)c1ccccc1 | 0 | 3 | . | .
CCc1ccc2[nH]c(=O)c(CN(CCN3CCCC3)C(=O)NC3CCCCC3)cc2c1 | . | . | 95* | 0
C[C@@H]1CN([C@@H](C)CO)C(=O)c2cc(N(C)C)ccc2O[C@H]1CN(C)S(C)(=O)=O | 0 | 15 | -34 | 4
C[C@H](NC(=O)[C@H]1[C@H](CO)[C@H]2Cn3c(cccc3=O)[C@H]2N1S(C)(=O)=O)c1ccccc1 | 0 | -1 | 4 | -1
CCN(C[C@H]1[C@H](c2ccccc2)[C@@H](CO)N1CC1CC1)C(=O)c1ccccn1 | 0 | 21* | -4 | -4
C#CCOCCOCCOCCNc1nc(N2CCN(C(=O)[C@H](CC(N)=O)n3cc(C(N)[C@H](C)CC)nn3)CC2)nc(N2CCN(C(=O)[C@H](CC(N)=O)n3cc(C(N)[C@@H](C)CC)nn3)CC2)n1 (stereo partly specified) | 0 | 21* | 2 | 1
Cc1ccc(S(=O)(=O)NCC[C@H]2CC[C@@H](NC(=O)Nc3ccccc3F)[C@H](CO)O2)cc1 | -1 | 20* | 0 | -3
Cc1noc(C)c1NC(=O)NCC[C@@H]1CC[C@H](NC(=O)c2ccc(F)cc2)[C@@H](CO)O1 | 0 | 3 | 5 | -5
CCOc1ccc(N(CC(=O)NC2CCCC(C)C2C)S(=O)(=O)c2c(C)noc2C)cc1 (stereo unspecified) | 0 | 26* | 32 | 0
O=C(CN1CCOCC1)NCC[C@H]1CC[C@@H](NC(=O)Nc2ccc(F)cc2)[C@H](CO)O1 | 0 | 4 | 1 | 1
COc1ccc(S(=O)(=O)N[C@@H]2C=C[C@H](CC(=O)N3CCC(Cc4ccccc4)CC3)O[C@@H]2CO)cc1 | 0 | -3 | 7 | 3
C[C@@H]1CN([C@@H](C)CO)C(=O)Cc2cc(NS(=O)(=O)c3cccs3)ccc2O[C@H]1CN(C)S(=O)(=O)c1ccccc1 | -1 | 78* | -2 | 58
COc1ccc(NC(=O)Nc2ccc3c(c2)CC(=O)N([C@@H](C)CO)C[C@H](C)[C@@H](CN(C)S(C)(=O)=O)O3)cc1 | -1 | 8 | . | .
COc1cc(F)cc(-c2ccc3c(c2)c(-c2cccs2)c(-c2cc(OC)cc(OC)c2)n3C)c1 | 0 | 78* | -86 | 2
O=C(NC(Cc1ccccc1)C(=O)NC(Cc1ccccc1)C(=O)O)c1ccccc1 (stereo unspecified) | 0 | ? | 0 | -29
O=C(c1ccccn1)N1CC[C@@H]2[C@H]1c1cc(-c3ccc(F)cc3)ccc1N[C@@H]2CO | 0 | 6 | -28 | 51
CC1(C)CC(=O)C2=C(C1)c1c(ccc3ccccc13)NC2c1ccc(OCC(=O)O)cc1 (stereo unspecified) | 0 | 1 | 3 | 3
